ChEMBL document CHEMBL4765367, “Design, synthesis and antimicrobial evaluation of novel glycosylated-fluoroquinolones derivatives” (Eur J Med Chem, 2020)
≈ marks a conversion by molar mass, not a printed value. Structures can show the parent of a compound that is named as a salt. Calls of active or inactive are those of the source. No cut-off for these calls is given here.

Key:
[1] = tested on: Candida albicans; assay: Antifungal activity against Candida albicans ATCC 10231 assessed as reduction in fungal growth incubated for 48 hrs by broth microdilution method; format: functional
[2] = tested on: Stachybotrys chartarum; assay: Antifungal activity against Stachybotrys chartarum IBT 7711 assessed as reduction in fungal growth incubated for 48 hrs by broth microdilution method; format: functional
Summary of the method: (§1)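 Conidia were harvested from cultures grown on malt extract agar at 30 °C for 7 d and counted by hemocytometer (mean of three counts). Stock suspensions were diluted 1:50 in malt extract broth. Compounds were made as 4.0 mg/mL DMSO stocks and two-fold serially diluted in broth. Plates were incubated at 30 °C for 48 h and read at A405. MIC is the lowest concentration with no viability. Fluconazole was the positive control, DMSO the vehicle; triplicate.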

[3] = tested on: Listeria monocytogenes; assay: Antimicrobial activity against Listeria monocytogenes ATCC 19115 assessed as inhibition of microbial growth incubated for 24 hrs by microbroth dilution method; format: functional
Summary of the method: (§2)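 Bacteria were grown in suitable medium at 37 °C for 24 h and adjusted to 0.5 McFarland. Compound DMSO stocks were two-fold serially diluted in broth, and 10^6 inoculum was added. Plates were incubated at 37 °C for 24 h and read at A625. MIC is the lowest concentration showing no viability. Fluoroquinolone positive controls, DMSO negative, sterility and growth controls were included; triplicate.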

[4] = tested on: Escherichia coli; assay: Antimicrobial activity against Escherichia coli O157:H7 assessed as inhibition of microbial growth incubated for 24 hrs by microbroth dilution method; format: functional
[5] = tested on: Penicillium chrysogenum; assay: Antifungal activity against Penicillium chrysogenum ATCC 10106 assessed as reduction in fungal growth incubated for 48 hrs by broth microdilution method; format: functional; summary of the method: as §1
[6] = tested on: Pseudomonas aeruginosa; assay: Antimicrobial activity against Pseudomonas aeruginosa ATCC 9627 assessed as inhibition of microbial growth incubated for 24 hrs by microbroth dilution method; format: functional; summary of the method: as §2
[7] = tested on: Aspergillus flavus; assay: Antifungal activity against Aspergillus flavus ATCC 9643 assessed as reduction in fungal growth incubated for 48 hrs by broth microdilution method; format: functional; summary of the method: as §1
[8] = tested on: Escherichia coli; assay: Antimicrobial activity against Escherichia coli ATCC 8739 assessed as inhibition of microbial growth incubated for 24 hrs by microbroth dilution method; format: functional; summary of the method: as §2
[9] = tested on: Staphylococcus aureus; assay: Antimicrobial activity against methicillin-sensitive Staphylococcus aureus ATCC 9253 assessed as inhibition of microbial growth incubated for 24 hrs by microbroth dilution method; format: functional; summary of the method: as §2
[10] = tested on: Escherichia coli; assay: Antimicrobial activity against Escherichia coli NCTC 11954 producing penicillinase assessed as inhibition of microbial growth incubated for 24 hrs by microbroth dilution method; format: functional; summary of the method: as §2
[11] = tested on: Salmonella enterica; assay: Antimicrobial activity against Salmonella enterica ATCC 13312 assessed as inhibition of microbial growth incubated for 24 hrs by microbroth dilution method; format: functional; summary of the method: as §2
[12] = tested on: Escherichia coli; assay: Antimicrobial activity against fluoroquinolone-resistant Escherichia coli assessed as inhibition of microbial growth incubated for 24 hrs by microbroth dilution method; format: functional
[13] = tested on: L6; assay: Cytotoxicity against rat L6 cells assessed as inhibition of cell viability incubated for 24 hrs by MTT assay; format: cell-based; settings: L6, 24 h
Summary of the method: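 L6 rat myoblasts were grown in glucose-DMEM with 10% FBS, 1 mM L-glutamine, penicillin and streptomycin at 37 °C in 5% CO2. They were seeded at 2 × 10^4 cells/well and allowed to attach for 24 h. Cells were exposed to graded concentrations for 24 h, with 0.1% DMSO as vehicle. MTT (0.5 mg/mL) was added for 4 h, formazan was dissolved in DMSO, and A570 was read. Viability is given relative to vehicle. IC50 came from dose-effect curves; triplicate.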

[14] = tested on: Fusarium solani; assay: Antifungal activity against Fusarium solani ATCC 36031 assessed as reduction in fungal growth incubated for 48 hrs by broth microdilution method; format: functional; summary of the method: as §1
[15] = tested on: Staphylococcus aureus; assay: Antimicrobial activity against methicillin-resistant Staphylococcus aureus ATCC 33591 assessed as inhibition of microbial growth incubated for 24 hrs by microbroth dilution method; format: functional
[16] = tested on: Escherichia coli; assay: Potency index, ratio of norfloxacin MIC to test compound MIC for fluoroquinolone-resistant Escherichia coli measured after 24 hrs by microbroth dilution method; format: functional
[17] = tested on: Escherichia coli; assay: Potency index, ratio of ciprofloxacin HCl MIC to test compound MIC for fluoroquinolone-resistant Escherichia coli measured after 24 hrs by microbroth dilution method; format: functional
[18] = tested on: Stachybotrys chartarum; assay: Potency index, ratio of fluconazole MIC to test compound MIC for Stachybotrys chartarum IBT 7711 measured after 48 hrs by broth microdilution method; format: functional

## CCn1cc(C(=O)O)c(=O)c2cc(F)c(N3CCNCC3)cc21 [NORFLOXACIN]
[1]
  MIC: < 5.9 µM
[2]
  MIC: 196 µM (≈ 62.5 µg/mL)
[3]
  MIC: < 5.9 µM
[4]
  MIC: < 5.9 µM
[5]
  MIC: 196 µM (≈ 62.5 µg/mL)
[6]
  MIC: 98 µM
[7]
  MIC: 783 µM (≈ 250 µg/mL)
[8]
  MIC: 48.9 µM
[9]
  MIC: 24.4 µM
[10]
  MIC: 24.4 µM
[11]
  MIC: < 5.9 µM
[12]
  MIC: 294 µM
[13]
  IC50: 3.43 µM
[14]
  MIC: 391 µM (≈ 125 µg/mL)
[15]
  MIC: 24.4 µM

## OC(Cn1cncn1)(Cn1cncn1)c1ccc(F)cc1F [FLUCONAZOLE]
[1]
  MIC: 408 µM (≈ 125 µg/mL)
[2]
  MIC: 102 µM (≈ 31.3 µg/mL)
[5]
  MIC: 204 µM (≈ 62.5 µg/mL)
[7]
  MIC: 51 µM (≈ 15.6 µg/mL)
[14]
  MIC: 102 µM (≈ 31.3 µg/mL)

## CCn1cc(C(=O)N[C@H]2C(O)O[C@H](CO)[C@@H](O)[C@@H]2O)c(=O)c2cc(F)c(N3CCN(C(C)=O)CC3)cc21 (stereo not given in full)
[1]
  MIC: 59.9 µM (≈ 31.3 µg/mL)
[2]
  MIC: 120 µM (≈ 62.5 µg/mL)
[3]
  MIC: inactive
[4]
  MIC: 59.9 µM
[16]
  Ratio: 3
[5]
  MIC: 120 µM (≈ 62.5 µg/mL)
[6]
  MIC: inactive
[7]
  MIC: 478 µM (≈ 250 µg/mL)
[8]
  MIC: inactive
[9]
  MIC: inactive
[10]
  MIC: 239 µM
[11]
  MIC: 14.9 µM
[12]
  MIC: 89.8 µM
[13]
  IC50: 3.72 µM
[14]
  MIC: 239 µM (≈ 125 µg/mL)
[15]
  MIC: 478 µM

## COc1c(N2C[C@@H]3CCCN(C(C)=O)[C@@H]3C2)c(F)cc2c(=O)c(C(=O)N[C@H]3C(OC(C)=O)O[C@H](COC(C)=O)[C@@H](OC(C)=O)[C@@H]3OC(C)=O)cn(C3CC3)c12 (stereo not given in full)
[1]
  MIC: 80.9 µM (≈ 62.5 µg/mL)
[2]
  MIC: 324 µM (≈ 250 µg/mL)
[3]
  MIC: < 5 µM
[4]
  MIC: 162 µM
[5]
  MIC: 162 µM (≈ 125 µg/mL)
[6]
  MIC: 324 µM
[7]
  MIC: 162 µM (≈ 125 µg/mL)
[8]
  MIC: 162 µM
[9]
  MIC: inactive
[10]
  MIC: inactive
[11]
  MIC: inactive
[12]
  MIC: 485 µM
[13]
  IC50: 5.53 µM
[14]
  MIC: 324 µM (≈ 250 µg/mL)
[15]
  MIC: 162 µM

## CC(=O)OC[C@H]1OC(OC(C)=O)[C@H](NC(=O)c2cn(C3CC3)c3cc(N4CCN(C(C)=O)CC4)c(F)cc3c2=O)[C@@H](OC(C)=O)[C@@H]1OC(C)=O (stereo not given in full)
[1]
  MIC: inactive
[2]
  MIC: 356 µM (≈ 250 µg/mL)
[3]
  MIC: inactive
[4]
  MIC: 178 µM
[5]
  MIC: < 5.6 µM
[6]
  MIC: 11.1 µM
[17]
  Ratio: 2
[7]
  MIC: 712 µM (≈ 500 µg/mL)
[8]
  MIC: inactive
[9]
  MIC: inactive
[10]
  MIC: inactive
[11]
  MIC: 11.1 µM
[12]
  MIC: 267 µM
[13]
  IC50: 3.62 µM
[14]
  MIC: 356 µM (≈ 250 µg/mL)
[15]
  MIC: inactive

## CC(=O)N1CCN(c2cc3c(cc2F)c(=O)c(C(=O)N[C@H]2C(O)O[C@H](CO)[C@@H](O)[C@@H]2O)cn3C2CC2)CC1 (stereo not given in full)
[1]
  MIC: inactive
[2]
  MIC: 468 µM (≈ 250 µg/mL)
[3]
  MIC: inactive
[4]
  MIC: 234 µM
[5]
  MIC: 234 µM (≈ 125 µg/mL)
[6]
  MIC: inactive
[7]
  MIC: 234 µM (≈ 125 µg/mL)
[8]
  MIC: inactive
[9]
  MIC: inactive
[10]
  MIC: inactive
[11]
  MIC: inactive
[12]
  MIC: 702 µM
[13]
  IC50: 4.03 µM
[14]
  MIC: 468 µM (≈ 250 µg/mL)
[15]
  MIC: inactive

## COc1c(N2C[C@@H]3CCCN(C(C)=O)[C@@H]3C2)c(F)cc2c(=O)c(C(=O)N[C@H]3C(O)O[C@H](CO)[C@@H](O)[C@@H]3O)cn(C3CC3)c12 (stereo not given in full)
[1]
  MIC: 207 µM (≈ 125 µg/mL)
[18]
  Ratio: 100
[2]
  MIC: 1.7 µM (≈ 1.03 µg/mL)
[3]
  MIC: 103 µM
[4]
  MIC: 828 µM
[5]
  MIC: 1.7 µM (≈ 1.03 µg/mL)
[6]
  MIC: 51.8 µM
[7]
  MIC: 207 µM (≈ 125 µg/mL)
[8]
  MIC: 207 µM
[9]
  MIC: inactive
[10]
  MIC: 207 µM
[11]
  MIC: inactive
[12]
  MIC: 310 µM
[13]
  IC50: 5.08 µM
[14]
  MIC: 207 µM (≈ 125 µg/mL)
[15]
  MIC: 207 µM

## COc1c(N2C[C@@H]3CCCN[C@@H]3C2)c(F)cc2c(=O)c(C(=O)O)cn(C3CC3)c12 [MOXIFLOXACIN]
[1]
  MIC: 1.1 µM (≈ 0.442 µg/mL)
[2]
  MIC: 2.3 µM (≈ 0.923 µg/mL)
[3]
  MIC: < 0.5 µM
[4]
  MIC: < 0.5 µM
[5]
  MIC: 1.1 µM (≈ 0.442 µg/mL)
[6]
  MIC: 71.5 µM
[7]
  MIC: 286 µM (≈ 115 µg/mL)
[8]
  MIC: < 0.5 µM
[9]
  MIC: < 0.5 µM
[10]
  MIC: < 0.5 µM
[11]
  MIC: < 4.3 µM
[12]
  MIC: 3.4 µM
[13]
  IC50: 5.78 µM
[14]
  MIC: 286 µM (≈ 115 µg/mL)
[15]
  MIC: < 0.5 µM

## CCn1cc(C(=O)N[C@H]2C(OC(C)=O)O[C@H](COC(C)=O)[C@@H](OC(C)=O)[C@@H]2OC(C)=O)c(=O)c2cc(F)c(N3CCN(C(C)=O)CC3)cc21 (stereo not given in full)
[1]
  MIC: 5.6 µM (≈ 3.87 µg/mL)
[18]
  Ratio: 2
[2]
  MIC: 45.3 µM (≈ 31.3 µg/mL)
[3]
  MIC: inactive
[4]
  MIC: 45.3 µM
[16]
  Ratio: 2
[5]
  MIC: 45.3 µM (≈ 31.3 µg/mL)
[6]
  MIC: inactive
[7]
  MIC: 362 µM (≈ 250 µg/mL)
[8]
  MIC: inactive
[9]
  MIC: inactive
[10]
  MIC: 181 µM
[11]
  MIC: 11.3 µM
[12]
  MIC: 136 µM
[13]
  IC50: 5.32 µM
[14]
  MIC: 181 µM (≈ 125 µg/mL)
[15]
  MIC: 362 µM

## O=C(O)c1cn(C2CC2)c2cc(N3CCNCC3)c(F)cc2c1=O [CIPROFLOXACIN HYDROCHLORIDE]
[1]
  MIC: 0.3 µM
[2]
  MIC: 85 µM
[3]
  MIC: 0.5 µM
[5]
  MIC: < 10.6 µM
[6]
  MIC: < 5.2 µM
[7]
  MIC: inactive
[9]
  MIC: < 5.2 µM
[11]
  MIC: < 5.2 µM
[14]
  MIC: < 10.6 µM
[15]
  MIC: < 5.2 µM
